Legend:
K562 = experiment: Antiproliferative activity against BRD4-independent human K562 cells after 72 hrs by CCK8 assay; format: functional, cell-based; details: K562, 72 h
Summary of the method: (§1)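 Cells seeded at 1 × 10^4 per well in 100 µL IMDM with 20% FBS. After 12 h, triple-diluted compound series added in 50 µL. Read 72 h after seeding: CCK-8 reagent added, 4 h at 37 °C, absorbance at 450 nm, blank-corrected relative to untreated control. IC50 fitted from the curve. Means ± SD from three independent experiments.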

MV4-11 = experiment: Antiproliferative activity against BRD4-sensitive human MV411 cells after 72 hrs by CCK8 assay; format: functional, cell-based; details: MV4-11, 72 h; summary of the method: as §1
[1] = target: T1, Bromodomain-containing protein 4 (Homo sapiens, UniProt O60885); experiment: Inhibition of BRD4-BD2 (333 to 460 residues) (unknown origin) using histone H4 peptide as substrate preincubated for 15 mins followed by addition of substrate measured after 60 mins by AlphaScreen assay
HL-60 = experiment: Antiproliferative activity against BRD4-sensitive human HL60 cells after 72 hrs by CCK8 assay; format: functional, cell-based; details: HL-60, 72 h; summary of the method: as §1
[2] = target: T1, Bromodomain-containing protein 4; experiment: Inhibition of BRD4-BD1 (44 to 168 residues) (unknown origin) using histone H4 peptide as substrate preincubated for 15 mins followed by addition of substrate measured after 60 mins by AlphaScreen assay
[3] = target: T1, Bromodomain-containing protein 4; experiment: Inhibition of recombinant human His-tagged BRD4-BD1 expressed in bacteria using biotinylated H4-tetraacetyl peptide as substrate after 20 mins by AlphaScreen assay

| SMILES | IC50 (K562) [nM] | IC50 (MV4-11) [nM] | IC50 [1] [nM] | IC50 (HL-60) [nM] | IC50 [2] [nM] | Ki [3] [nM] |
| --- | --- | --- | --- | --- | --- | --- |
| COc1cccc(CNc2cccc(Oc3ccc(S(C)(=O)=O)cc3-c3cn(C)c(=O)c4cncn34)c2)c1 | > 10000 | 1160 | 190 | 1530 | 430 | – |
| CC(=O)Nc1ccc(CNc2cccc(Oc3ccc(S(C)(=O)=O)cc3-c3cn(C)c(=O)c4cncn34)c2)cc1 | – | – | 180 | – | 380 | – |
| Cc1sc2c(c1C)C(c1ccc(Cl)cc1)=N[C@@H](CC(=O)OC(C)(C)C)c1nnc(C)n1-2 | 9120 | 80 | – | 110 | – | – |
| CCS(=O)(=O)c1ccc(Oc2cccc(NCc3ccc(NC(C)=O)cc3)c2)c(-c2cn(C)c(=O)c3cncn23)c1 | > 10000 | 170 | 40 | 2860 | 130 | – |
| CCS(=O)(=O)c1ccc(Oc2cccc(NS(=O)(=O)c3cccs3)c2)c(-c2cn(C)c(=O)c3cncn23)c1 | – | – | 280 | – | 390 | – |
| Cn1cc(-c2cc(S(C)(=O)=O)ccc2Oc2cccc(NCc3ccc(C#N)cc3)c2)n2cncc2c1=O | > 10000 | 4200 | 180 | 6100 | 350 | – |
| CCS(=O)(=O)c1ccc(Oc2ccc(F)cc2)c(-c2cn(C)c(=O)c3cncn23)c1 | > 10000 | 780 | 220 | 940 | 200 | – |
| CCS(=O)(=O)c1ccc(Oc2cccc(NS(=O)(=O)c3ccc(OC)cc3)c2)c(-c2cn(C)c(=O)c3cncn23)c1 | – | – | 140 | – | 200 | – |
| Cn1cc(-c2cc(S(C)(=O)=O)ccc2Oc2cccc(NCc3ccc(F)cc3)c2)n2cncc2c1=O | > 10000 | 950 | 320 | 1400 | 680 | – |
| CCS(=O)(=O)c1ccc(Oc2cccc(NS(=O)(=O)c3ccccc3F)c2)c(-c2cn(C)c(=O)c3cncn23)c1 | – | – | 170 | – | 240 | – |
| CCS(=O)(=O)Nc1ccc(Oc2ccc(F)cc2F)c(-c2cn(C)c(=O)c3[nH]ccc23)c1 [MIVEBRESIB] | > 10000 | 70 | 69 | 90 | 74 | 15 |
| CCS(=O)(=O)c1ccc(Oc2ccc(F)cc2F)c(-c2cn(C)c(=O)c3cncn23)c1 | > 10000 | 410 | 260 | 620 | 240 | – |
| Cn1cc(-c2cc(S(C)(=O)=O)ccc2Oc2ccc(F)cc2F)n2cncc2c1=O | > 10000 | 1850 | 580 | 2860 | 520 | – |
| CCS(=O)(=O)c1ccc(Oc2cccc(NCc3ccc(C#N)cc3)c2)c(-c2cn(C)c(=O)c3cncn23)c1 | > 10000 | 180 | 76 | 570 | 130 | – |
